Measurements of several laboratories.
Each line is one published result; the experiments were not run side by side. ≈ marks a conversion by molar mass, not a printed value.
Organism: Nakaseomyces glabratus

SMILES | assay | system | conditions | endpoint | value
CCCCCCCCCCN1CCN(CC(O)(Cn2cncn2)c2ccc(Cl)cc2Cl)CC1 (stereo not drawn) | microbial growth, broth dilution | ATCC2001 | 48 h | MIC | 0.975 µg/mL (≈ 1.96 µM)
CCOC(=O)c1nc2ccccc2c(=O)n1Cc1cn(-c2ccc(Cl)cc2)nn1 | microbial growth, broth dilution | ATCC90030 | 24 h | IC50 | 195 µg/mL (≈ 476 µM)
CCCCCCCCCCCCN1CCNCC1 | microbial growth, broth dilution | ATCC2001 | 48 h | MIC | 1.95 µg/mL (≈ 7.66 µM)
CCCCCOc1c(OC)cc(NC(C)CCCNC(=O)C(N)CCCNC(=N)N)c2nc(C(C)(C)C)ccc12 (stereo not drawn) | microbial growth | ATCC90030 |  | IC50 | 19.1 µg/mL (≈ 34.2 µM)
CCOC(=O)c1nc2ccccc2c(=O)n1Cc1cn(-c2ccc(OC)cc2)nn1 | microbial growth, broth dilution | ATCC90030 | 24 h | IC50 | 118 µg/mL (≈ 292 µM)
CCCCCCCCCCCCCN1CCNCC1 | microbial growth, broth dilution | ATCC2001 | 48 h | MIC | 0.48 µg/mL (≈ 1.79 µM)
CCCCCCOc1c(OC)cc(NC(C)CCCNC(=O)C(N)Cc2cnc[nH]2)c2nc(C(C)(C)C)ccc12 (stereo not drawn) | microbial growth | ATCC90030 |  | IC50 | 19.2 µg/mL (≈ 34.8 µM)
C=CCCCCCCCCCCCC(O)CC(O)CO (stereo not drawn) | microbial growth, broth dilution | ATCC90030 |  | IC50 | > 200 µg/mL
CCCCCCOc1c(OC)cc(NC(C)CCCN)c2nc(C(C)(C)C)cc(C)c12 (stereo not drawn) | microbial killing | ATCC90030 |  | MFC | 20 µg/mL (≈ 46.5 µM)
CCCCCCCCCN1CCNCC1 | microbial growth, broth dilution | ATCC2001 | 48 h | MIC | 31.3 µg/mL (≈ 147 µM)
O=C(O)c1nc2ccccc2c(=O)n1Cc1cn(-c2cccc([N+](=O)[O-])c2)nn1 | microbial growth, broth dilution | ATCC90030 | 24 h | IC50 | 487 µg/mL (≈ 1240 µM)
OC(Cn1cncn1)(Cn1cncn1)c1ccc(F)cc1F | microbial killing | ATCC1182 |  | MFC | > 64 µg/mL
C[C@@H]1[C@H](O)[C@@H](C)/C=C/C=C/C=C/C=C/C=C/C=C/C=C/[C@H](O[C@@H]2O[C@H](C)[C@@H](O)[C@H](N)[C@@H]2O)C[C@@H]2O[C@](O)(C[C@@H](O)C[C@@H](O)[C@H](O)CC[C@@H](O)C[C@@H](O)CC(=O)O[C@H]1C)C[C@H](O)[C@H]2C(=O)O | microbial killing | ATCC90030 |  | MFC | 1.25 µg/mL (≈ 1.35 µM)
CCCCCCCCCCCCN1CCN(CC(O)(Cn2cncn2)c2ccc(Cl)cc2Cl)CC1 (stereo not drawn) | microbial growth, broth dilution | ATCC2001 | 48 h | MIC | 0.975 µg/mL (≈ 1.86 µM)
COc1ccc(-c2cc(OC)cc(C(C)C#Cc3c(C)nc(N)nc3N)c2)cc1 (stereo not drawn) | microbial growth, resazurin |  |  | MIC | 3.1 µg/mL (≈ 7.98 µM)
CCOC(=O)c1nc2ccccc2c(=O)n1Cc1cn(-c2ccccc2[N+](=O)[O-])nn1 | microbial growth, broth dilution | ATCC90030 | 24 h | IC50 | 272 µg/mL (≈ 648 µM)
OC(Cn1cncn1)(Cn1cncn1)c1ccc(F)cc1F | microbial growth, broth dilution |  | 24 h | MIC90 | 16 µg/mL (≈ 52.2 µM)
CCCCCCCCOc1c(OC)cc(NC(C)CCCN)c2nc(C(C)(C)C)ccc12 (stereo not drawn) | microbial growth | ATCC90030 |  | IC50 | 6.19 µg/mL (≈ 14 µM)
CCCCCCCCCCCCCCN1CCOCC1 | microbial growth, broth dilution | ATCC2001 | 48 h | MIC | > 31.3 µg/mL
CCOC(=O)c1nc2ccccc2c(=O)n1Cc1cn(-c2cccc(OC)c2)nn1 | microbial growth, broth dilution | ATCC90030 | 24 h | IC50 | 417 µg/mL (≈ 1030 µM)
CCCCCCCCCCN1CCN(CC(O)(Cn2cncn2)c2ccc(F)cc2F)CC1 (stereo not drawn) | microbial growth, broth dilution | ATCC2001 | 48 h | MIC | > 31.3 µg/mL
OC(Cn1cncn1)(Cn1cncn1)c1ccc(F)cc1F | microbial growth, broth dilution | ATCC90030 | 24 h | IC50 | 7.8 µg/mL (≈ 25.5 µM)
CCCCCCCCOc1c(OC)cc(NC(C)CCCNC(=O)C2CCCN2)c2nc(C(C)(C)C)ccc12 (stereo not drawn) | microbial growth | ATCC90030 |  | IC50 | 11 µg/mL (≈ 20.3 µM)
O=C(O)c1nc2ccccc2c(=O)n1Cc1cn(-c2ccc(Cl)cc2)nn1 | microbial growth, broth dilution | ATCC90030 | 24 h | IC50 | 517 µg/mL (≈ 1350 µM)
CCCCCCOc1c(OC)cc(NC(C)CCCN)c2nc(C(C)(C)C)ccc12 (stereo not drawn) | microbial killing | ATCC90030 |  | MFC | 20 µg/mL (≈ 48.1 µM)
CN1CCNCC1 | microbial growth, broth dilution | ATCC2001 | 48 h | MIC | > 31.3 µg/mL
CCOC(=O)c1nc2ccccc2c(=O)n1Cc1cn(-c2ccccc2)nn1 | microbial growth, broth dilution | ATCC90030 | 24 h | IC50 | 182 µg/mL (≈ 484 µM)
